High-throughput results deposited in PubChem by several laboratories.
mHtt clearance = clearance of mutant huntingtin inclusions, primary screen, imaging, HeLa Exon1htt(103Q)mCFP, confocal imaging; aggregate imaging; zero = plate's median compound well; 47,000 compounds, 0.42% hits; inhibition, % at 1.5 µM;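 active = inhibition of aggregate fluorescence above about 70%, also judged a hit by eye on the cell image, limit read from the data, passing the limit was not always enough; inconclusive = no rule stated for this call; inactive = not judged a hit on image review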;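 also: cells exposed to compound for three days before fixation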
M1 ag = M1 muscarinic receptor agonists, primary screen, CHO-M1 cells, Fluo-4 calcium, agonist mode | 64,000 compounds, 3% hits | Fluo-4 calcium fluorescence; stronger effect = higher value | B-score at 10 µM | Muscarinic acetylcholine receptor M1;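 active = fluorescence rise, raw or as B-score row- and column-corrected plate score, outside the 99.7% band of its plate's samples, either direction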
SF1 activator = activators of human SF-1, primary screen, cell-based, CHO-K1, Gal4-SF-1 LBD, luciferase luminescence; 65,000 compounds, 1.9% hits; CHO-K1 Gal4-SF-1 LBD luciferase reporter; % increase over DMSO SF-1-specific signal; AID 522, 2006; activation, % at 10 µM;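 active = activation above the mean activation of all tested compounds plus 3 SD, cut at about 50% in these data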
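Test system: CHO-K1 cells with Gal4–hSF-1 LBD chimera plus Gal4-driven luciferase; Input: 4,000 cells/well; Compound: 10 µM only; Times: 20 h compound treatment, 37 °C; Measured by: steady-glow luciferase luminescence, read after 15 min reagent incubation; Measure: percent activation versus DMSO; Control set: DMSO and mock-transfected background; Replicates: one test per compound.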
M1 antagonist = antagonists of rat M1 muscarinic receptor; CHO-M1 cells, Fluo-4 calcium, ACh EC80 antagonist mode; stronger effect = lower value; 64,000 compounds, 3.4% hits; B-score at 10 µM;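 active = calcium fluorescence response, raw or row-and-column corrected B-score, differing from the plate sample mean either way at a set confidence level, mostly lower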
Target sequence (P08482 whole entry, looked up): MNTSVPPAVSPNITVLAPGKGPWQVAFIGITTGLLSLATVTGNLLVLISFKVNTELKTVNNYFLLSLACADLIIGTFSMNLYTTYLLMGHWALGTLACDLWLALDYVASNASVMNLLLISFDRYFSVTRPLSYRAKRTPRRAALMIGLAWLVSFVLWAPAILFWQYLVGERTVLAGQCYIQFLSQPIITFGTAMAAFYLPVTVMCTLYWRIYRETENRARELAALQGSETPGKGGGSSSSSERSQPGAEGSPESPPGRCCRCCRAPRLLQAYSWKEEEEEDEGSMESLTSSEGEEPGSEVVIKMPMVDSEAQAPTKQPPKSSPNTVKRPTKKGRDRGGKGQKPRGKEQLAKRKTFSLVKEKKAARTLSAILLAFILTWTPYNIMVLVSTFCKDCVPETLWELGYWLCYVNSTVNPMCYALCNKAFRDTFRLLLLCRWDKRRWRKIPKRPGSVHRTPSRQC
D1 mod = D1 CRE-luciferase signal change, two-sided – cell-based, HEK293 D1, dopamine EC30, D1 allosteric modulator project, primary screen. D(1A) dopamine receptor (Homo sapiens), P21728. dopamine EC30 potentiation; actives deviate in either direction. B-score at 10 µM. 58,000 compounds, 5.9% hits;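 active = luminescence count or its row- and column-corrected plate score outside the 99.7% band of the plate's sample wells, on either side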
RORa activator = activators of orphan receptor RORA, primary screen, cell-based, luminescence; Nuclear receptor ROR-alpha (Homo sapiens), P35398; CHO-K1 Gal4-RORA LBD luciferase reporter; percent increase over mock-subtracted basal signal; activation, % at 10 µM; 65,000 compounds, 1.5% hits;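 active = activation above the mean of all tested compounds plus 3 SD, cut at about 49% in these data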
Large screens that a line does not name were inactive. The list is not random: actives were taken first. Their share in the collection is about 11%.

COc1cccc(-n2c(Cc3cc(=O)[nH]c(=O)[nH]3)nnc2SCC(=O)N2CCCCC2)c1	none
CCC(C)(C)n1nnnc1C(CC(C)C)N1CCC(C(N)=O)CC1 (configuration not stated)	none (no result: mHtt clearance)
COc1ccc(OC)c(C2=NOC(C(=O)Nc3cc(C)nn3-c3ccccc3)C2)c1 (configuration not stated)	none (no result: mHtt clearance)
CC1=C(CC/C(C)=N/NC(N)=S)C(C)(C)CCC1	none (no result: M1 ag, SF1 activator, M1 antagonist, D1 mod, RORa activator)
Cc1ccc(-n2c(SCC(N)=O)nc3c([nH]c4ccccc43)c2=O)cc1	D1 mod -4.1 (no result: mHtt clearance)
CCN(CC)S(=O)(=O)c1ccc2c(c1)c(=O)c(C(=O)N1CCN(c3ccccc3)CC1)cn2C	none
COc1ccc(N2CCN(C(=O)CSc3nnc(CNc4ccccc4)o3)CC2)cc1	M1 ag -2.5
O=C(CN1C(=O)c2ccccc2C1=O)NCC1COc2ccccc2O1 (configuration not stated)	M1 antagonist 1.2 (no result: mHtt clearance)
CCCC(C)C(=O)Nc1nnc(C)s1 (configuration not stated)	none
N#CC(C(=O)NC1CCCCC1)c1nc2ccccc2nc1N1CCCCC1 (configuration not stated)	M1 ag 49.5 (no result: mHtt clearance)
c1ccc2c(c1)oc1c(NCc3ccc4c(c3)OCO4)ncnc12	M1 ag 5.73 (no result: mHtt clearance)
Cc1onc(-c2ccccc2)c1C(=O)N1CCc2ccccc21	none (no result: SF1 activator, RORa activator)
O=C1C2C3C=CC(C3)C2C(=O)N1c1ccncc1 (configuration not stated)	none
CCNC(=O)NC(=O)COC(=O)c1ccccc1SCC(=O)NC(=O)NCC	SF1 activator 69.1 (no result: mHtt clearance)
CCOC(=O)CNC(=O)CSc1ncnc2c1cnn2-c1ccc(OC)cc1	D1 mod -2.84 (no result: mHtt clearance)
CCOc1cc(NC2CS(=O)(=O)CC2O)c(OCC)cc1NC(=O)c1ccccc1 (configuration not stated)	M1 antagonist 2.62
CCCC(C(=O)NC1CCCC1)N(Cc1cccs1)C(=O)c1snc(C(N)=O)c1N (configuration not stated)	M1 ag 4.1 (no result: mHtt clearance)
c1ccc(N2CCN(c3nc4cc5c(cc4s3)OCO5)CC2)cc1	SF1 activator 54.6, RORa activator 69.8 (no result: D1 mod)
Cc1nc(NCCCn2ccnc2)c2ccccc2n1	none (no result: mHtt clearance, D1 mod)
CCOC(=O)C1=C(N)OC2=C(C(=O)CC(C)(C)C2)C1c1ccco1 (configuration not stated)	mHtt clearance inconclusive
COc1ccc2nc(SCC(=O)N3CCN(c4ccccc4F)CC3)c(C#N)cc2c1	none (no result: M1 ag, SF1 activator, M1 antagonist, D1 mod, RORa activator)
O=C(COCc1nc2ccccc2c(=O)[nH]1)NC1CCCC1	none
CCOC(=O)c1sc(NC(=O)c2ccc(S(=O)(=O)N3CCOCC3)cc2)cc1C	none
CCOC(=O)c1ccc(NC(=O)N2CCN(c3ccccn3)CC2)cc1	none
Cc1ccnc(N2C(=O)OC(C)(C)C2(C)O)c1 (configuration not stated)	none (no result: mHtt clearance, M1 ag, M1 antagonist)
CCc1nc2oc3ccccc3c(=O)c2c(=O)n1-c1ccccc1	SF1 activator 71 (no result: mHtt clearance)
O=C(NC1CCCCC1)c1cccs1	none (no result: M1 ag, SF1 activator, M1 antagonist, D1 mod, RORa activator)
CCOC(=O)C1CCCN(Cc2c(F)cccc2Cl)C1 (configuration not stated)	none (no result: mHtt clearance)
OC12CCCCC1C(c1ccc3c(c1)OCO3)N(Cc1ccc(F)cc1)CC2 (configuration not stated)	none
COCCNC(=O)c1noc2c1CCc1cc(OC)ccc1-2	SF1 activator 72.0 (no result: mHtt clearance)
Cc1cc(O)c(/C=N/c2ccccn2)c(=O)o1	none (no result: mHtt clearance)
CC#CCCCC(=O)Nc1cccc(C(=O)O)c1	RORa activator 56
Cc1cccnc1Nc1nc(-c2ccc(O)cc2O)cs1	SF1 activator 51.4
CCOc1ccccc1Oc1ccc(C(F)(F)F)cn1	D1 mod -4
O=C1CCCC(O)=C1C=Nc1ccc(O)cc1	SF1 activator 55.8 (no result: mHtt clearance)
CCc1c(C)nc(N)n2c(SCC(=O)N3CCCC(C)C3)nnc12 (configuration not stated)	none (no result: mHtt clearance)
COc1ccc(-c2cc(=O)n(-c3nc4ccccc4[nH]3)[nH]2)cc1	none (no result: D1 mod)
C=CCc1ccccc1OCC(CN1CCCCC1)OC(C)=O (configuration not stated)	D1 mod -4.5 (no result: mHtt clearance)
COc1ccc(C(O)P(=O)(O)CCc2ccccc2)cc1 (configuration not stated)	RORa activator 52
Clc1ccc2nc(CSc3nnc(-c4c[nH]c5ccccc45)o3)cn2c1	none (no result: mHtt clearance, D1 mod)
Cc1ccc(C(=O)Nc2sc3c(c2C(=O)O)CCCCC3)o1	D1 mod -3, RORa activator 77 (no result: mHtt clearance)
CCOc1ccccc1OCCCCCc1c(C)n[nH]c1C	D1 mod -2.42 (no result: mHtt clearance)
O=C(CSc1nc2ccccc2s1)CSc1nc2ccccc2s1	none (no result: M1 ag, SF1 activator, M1 antagonist, D1 mod, RORa activator)
O=C(Nc1ccc2c(c1)OCO2)c1cncc(Br)c1	SF1 activator 53.1
COc1ccc2c(c1)OCC1=C2CCC2(C)C(=O)CC=C12 (configuration not stated)	none
Cc1cc2oc(=O)cc(COC(=O)c3cccc(N(C)C)c3)c2cc1C	none (no result: mHtt clearance)
c1coc(-c2nn3c(Cn4nnc5ccccc54)nnc3s2)c1	none
O=c1oc2ccccc2cc1-c1nnc(-c2cccc(Br)c2)o1	SF1 activator 53.1 (no result: mHtt clearance)
COc1cc2[nH]c(=O)c(C(=O)NCCCN3CCCCC3)c(O)c2cc1OC	D1 mod -4.3
O=c1oc2ccccc2cc1-c1cn2cccnc2n1	RORa activator 55.0
CCN(CC)C(=O)CSc1nnc(-c2ccccc2)n1N	M1 antagonist 2.37
CCc1nc(-c2ccc(-c3ccc(OC)cc3)nc2OC)no1	none (no result: mHtt clearance)
C=CCc1cc(C)ccc1OCC(O)CN1CCN(c2ccccc2)CC1 (configuration not stated)	none (no result: D1 mod)
CCCC(=O)Nc1ccc(-c2nc3cc(C)ccc3o2)cc1	D1 mod -5.1 (no result: mHtt clearance)
Fc1ccc(-c2nnc3ccc(N4CCc5ccccc5C4)nn23)cc1	none (no result: mHtt clearance)
CCc1ccc2nc(NC3=NCN(CCN4CCOCC4)CN3)nc(C)c2c1	M1 antagonist -3.3 (no result: mHtt clearance)
c1csc(-c2csc3ncnc(NCCCN4CCOCC4)c23)c1	M1 ag 2.03
CCCCC(=O)C1=C(N2CCCC2)CC(C)(C)CC1=O	mHtt clearance 72 (no result: M1 ag, SF1 activator, M1 antagonist, D1 mod, RORa activator)
CCCC(=O)Nc1ccc(-c2nc3cc(C)c(C)cc3o2)c(O)c1	none
Cc1cccc(NC2=NC3(CCCCC3)N=C(N)N2)c1C	none
Cc1cccnc1NC1(C(F)(F)F)N=C(c2ccccc2)NC1=O (configuration not stated)	none (no result: M1 ag, SF1 activator, M1 antagonist, D1 mod, RORa activator)
